≈ marks a conversion by molar mass, not a printed value. Calls of active or inactive are those of the source. The rule behind the calls is not given here.
How the values were obtained:
Staphylococcus aureus [1] = experiment: Antimicrobial activity against Staphylococcus aureus; type: functional
In short: (§1)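 Agar microdilution MIC. Compounds in DMSO, serially 2-fold diluted and mixed 1:100 into melted Mueller-Hinton agar, giving final concentrations of 0.03–128 µg/mL. Strains were S. aureus ATCC 25923 and MRSA SK1. Inocula were spotted onto the agar and incubated at 35 °C for 18 h. MIC was the lowest concentration preventing visible growth. Vancomycin was the positive control; DMSO agar was the growth control.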

Staphylococcus aureus [2] = experiment: Antimicrobial activity against methicillin-resistant Staphylococcus aureus; type: functional; in short: as §1

SMILES | Activity (Staphylococcus aureus [1]) | Activity (Staphylococcus aureus [2]) | MIC (Staphylococcus aureus [1]) [µg/mL] | MIC (Staphylococcus aureus [2]) [µg/mL]
COc1cc(/C(C)=C/CO)oc(=O)c1 | inactive | inactive | – | –
C/C=C(\C)c1cc(OC)cc(=O)o1 | inactive | inactive | – | –
O=C(O[C@H]1C(=O)C(CO)=C[C@@H](O)[C@@H]1O)c1cccc(O)c1 | inactive | inactive | – | –
O=C1C(CO)=C[C@@H](O)[C@H]2O[C@@H]12 [EPOXYDON] | – | – | 128 (≈ 820 µM) | 128 (≈ 820 µM)
CC1=CC(=O)CC(C)(C)[C@H]1/C=C/C(C)=C\C(=O)O | inactive | inactive | – | –
CC1=CC(=O)CC(C)(C)[C@@]1(O)/C=C/C(C)=C\C(=O)O | inactive | inactive | – | –
COC(=O)C(Cc1ccccc1)OC(CC(C)C)C(=O)O[C@H]1C(=O)C(CO)=C[C@@H](O)[C@@H]1O (stereo partly specified) | inactive | inactive | – | –
CC1=CC(=O)CC(C)(C)[C@@]1(O)/C=C/C(C)=C\C(=O)O[C@H]1C(=O)C(CO)=C[C@@H](O)[C@@H]1O [NIGROSPOXYDON A] | – | – | 64 (≈ 152 µM) | > 128
